Screening data as filed in PubChem.
Shown is part of a subset that was picked to be rich in hits.
IDH1 R132H inh – blocks human IDH1 R132H reductase activity; O75874; diaphorase/resazurin fluorescence, 60 min; 70,000 tested, 0.18% active; AID 624101; inhibition, % at 10 µM; in the data active means inhibition above about 34%; inconclusive means no clear call, values can overlap the other calls; inactive means below about 11%
T cruzi growth-1 – T. cruzi proliferation inhibition. 77,000 tested, 5.9% active. inhibition, % at 8.34 µM. T. cruzi beta-gal in NIH3T3, GalScreen luminescence, 90 h;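 active means mean inhibition above about 93%, with at least 55% of replicates each passing it, limit read from the data, passing the limit was not always enough; inconclusive means only one of those two conditions holds; inactive means neither condition holds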
GASC1 inh – KDM4C (human) demethylase inhibition | 96,000 tested, 0.15% active | inhibition, % at 12.5 µM | GST-KDM4C 2-372, H3K9me3 peptide, LANCE TR-FRET;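 active means mean replicate inhibition above about 25%, with at least 55% of replicates also reaching it, limit read from the data, passing the limit was not always enough; inconclusive means only one of those two conditions met; inactive means neither condition met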
Target sequence (Q9H3R0 2-372 limits assumed): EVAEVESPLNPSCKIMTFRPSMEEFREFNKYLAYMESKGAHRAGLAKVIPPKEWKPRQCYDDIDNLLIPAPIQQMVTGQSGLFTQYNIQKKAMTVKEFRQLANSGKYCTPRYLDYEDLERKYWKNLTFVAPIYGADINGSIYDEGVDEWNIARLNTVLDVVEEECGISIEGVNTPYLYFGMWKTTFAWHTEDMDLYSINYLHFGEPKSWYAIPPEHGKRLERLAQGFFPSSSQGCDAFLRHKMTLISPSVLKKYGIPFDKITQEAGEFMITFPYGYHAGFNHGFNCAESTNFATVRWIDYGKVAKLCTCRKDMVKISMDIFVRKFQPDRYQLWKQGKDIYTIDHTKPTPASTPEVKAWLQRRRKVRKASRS
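Test system – GST-tagged GASC-1 (JMJD2C) catalytic fragment, aa 2-372 · Medium – HEPES buffer, pH 7.5, plus ascorbate · Reagent – H3K9me3 peptide with Fe(II)/2OG · Compound – one test concentration per compound · Timing – 30 min reaction, 60 min detection, RT · Technique – TR-FRET with Eu antibody and ULight streptavidin, EDTA stop · Read-out basis – inhibition from TR-FRET ratio decrease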
T cruzi growth-2 – Trypanosoma cruzi proliferation inhibition; shares compounds with T cruzi growth-1; inhibition, % at 8.35 µM; 5,600 tested, 72% active; T. cruzi beta-gal in NIH3T3, GalScreen luminescence, 90 h;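 active means mean replicate inhibition above about 95% and at least 55% of replicates individually reaching it, limit read from the data; inconclusive means only one of the two criteria is met; inactive means neither criterion is met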
T cruzi growth-3 – Trypanosoma cruzi proliferation inhibition. T. cruzi beta-gal in NIH3T3, GalScreen luminescence, 90 h. inhibition, % at 2.09 µM. shares compounds with T cruzi growth-1. 5,600 tested, 21% active;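 active means mean inhibition above about 95%, with at least 55% of replicates also reaching it, limit read from the data; inconclusive means meets just one of the two conditions; inactive means meets neither condition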
3T3 cytotox – kills mouse NIH/3T3 fibroblasts; shares compounds with T cruzi growth-1; NIH/3T3 viability, CellTiter-Glo ATP luminescence, 90 h; cytotoxicity (signal decrease), % at 8.35 µM; 5,600 tested, 14% active;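 active means mean signal decrease across replicates above about 35% based on untreated-well scatter, with enough replicates individually passing, limit read from the data; inconclusive means no rule stated though some were filed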
NIH3T3 tox 2 – cytotoxicity in mouse NIH/3T3 fibroblasts | 5,600 tested, 56% active | NIH/3T3 viability, CellTiter-Glo ATP luminescence, 90 h | shares compounds with T cruzi growth-1 | inhibition, % at 24.9 µM;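 active means mean loss of cell viability signal at or above a set limit, and enough replicates individually reaching it; inconclusive means meets only the mean limit or only the replicate share; inactive means meets neither condition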
Hits are given with their value; i = inactive; ? = inconclusive; nt = not tested or not shown.

SMILES | IDH1 R132H inh | T cruzi growth-1 | GASC1 inh | T cruzi growth-2 | T cruzi growth-3 | 3T3 cytotox | NIH3T3 tox 2
N#C[C@@H]1[C@H](c2ccc(-c3ccccc3)cc2)[C@H](CO)N1C(=O)Cc1ccccc1 | nt | ? | i | 102.9 | i | i | i
C[C@@H]1CCCCO[C@H](CN(C)Cc2ccc(Cl)c(Cl)c2)[C@@H](C)CN([C@@H](C)CO)C(=O)c2cc(N(C)C)ccc2O1 | i | 106 | i | 100 | 106 | i | 106
Cc1ccc(-c2cnc3c(c2)C(=O)N([C@H](C)CO)C[C@H](C)[C@H](CN(C)Cc2ccccc2F)O3)cc1 | i | i | i | nt | nt | nt | nt
O=C(C[C@H]1CC[C@@H]2[C@H](COC[C@@H](O)CN2Cc2cc(F)ccc2F)O1)N[C@@H]1CCN(Cc2ccccc2)C1 | nt | i | i | nt | nt | nt | nt
CO[C@H]1CN(C)C(=O)c2cc(NC(C)=O)ccc2OC[C@@H](C)N(C(=O)c2ccccc2F)C[C@@H]1C | i | i | i | nt | nt | nt | nt
C[C@H](CO)N1C[C@H](C)[C@H](CN(C)Cc2ccc3c(c2)OCO3)Oc2ccc(NS(=O)(=O)c3cccs3)cc2CC1=O | nt | i | i | nt | nt | nt | nt
CO[C@@H]1CN(C)C(=O)c2ccc(NC(=O)Nc3ccccc3F)cc2OC[C@@H](C)N(Cc2ccccc2F)C[C@H]1C | i | 116.7 | i | 106.4 | 111.0 | i | i
CC(C)CC#Cc1ccc2c(c1)O[C@H](CN(C)Cc1ccccc1)[C@@H](C)CN([C@H](C)CO)S2(=O)=O | i | 105.9 | i | 96.6 | i | i | 104.7
CCC(=O)N(C)C[C@H]1[C@H](c2ccc(-c3cccnc3)cc2)[C@@H](CO)N1C(C)=O | nt | i | i | nt | nt | nt | nt
C[C@H](CO)N1C[C@H](C)[C@H](CN(C)C(=O)Nc2ccccc2F)Oc2cc(-c3ccc(F)cc3)ccc2S1(=O)=O | i | i | i | nt | nt | nt | nt
COc1ccccc1-c1ccc([C@@H]2[C@@H](C#N)N(C(=O)C3CCCC3)[C@@H]2CO)cc1 | nt | nt | i | nt | nt | nt | nt
COc1ccc(CN(C)C[C@@H]2OCCCC[C@@H](C)Oc3ccc(NC(=O)Nc4ccc(F)cc4)cc3C(=O)N([C@H](C)CO)C[C@@H]2C)cc1 | nt | i | i | nt | nt | nt | nt
C[C@@H]1CN([C@H](C)CO)C(=O)Cc2cc(NC(=O)Cc3cn(C)c4ccccc34)ccc2O[C@H]1CN(C)CC1CC1 | i | i | i | nt | nt | nt | nt
CCCNC(=O)[C@H]1[C@H](CO)[C@H]2Cn3c(cccc3=O)[C@H]2N1CC1CCCCC1 | nt | i | i | nt | nt | nt | nt
O=C(C[C@@H]1CC[C@H]2[C@@H](COC[C@@H](O)CN2CCC(F)(F)F)O1)NCC1CCCCC1 | nt | i | i | nt | nt | nt | nt
Cc1ccccc1S(=O)(=O)N1CC[C@@H]2[C@H]1c1cc(-c3cccc(F)c3)ccc1N[C@@H]2CO | nt | 107 | i | 100 | i | i | 106
O=C(c1ccc(F)cc1)N1CC[C@@H]2[C@@H](CO)Nc3ccc(C#Cc4ccccc4F)cc3[C@@H]21 | nt | i | i | nt | nt | nt | nt
CN1c2ccc(-c3ccccc3)cc2[C@H]2[C@H](CCN2C(=O)c2ccccc2)[C@H]1CO | nt | i | i | nt | nt | nt | nt
Cc1ccccc1S(=O)(=O)N1CC[C@@H]2[C@H](CO)Nc3ccc(-c4ccccc4)cc3[C@@H]21 | nt | 107 | i | 102 | ? | i | 104
C[C@H](NC(=O)[C@H]1[C@H](CO)[C@H]2Cn3c(cccc3=O)[C@@H]1N2C(=O)C1CCC1)c1ccccc1 | nt | i | i | nt | nt | nt | nt
N#C[C@H]1[C@@H](c2ccc(C#Cc3ccc(F)cc3)cc2)[C@H](CO)N1C(=O)Nc1ccc(F)cc1 | nt | i | i | nt | nt | nt | nt
CCCNC(=O)N1[C@H](C#N)[C@H](c2ccc(-c3cccc(OC)c3)cc2)[C@@H]1CO | nt | 98.8 | nt | i | 112.4 | i | 39.9
CC(C)CC#Cc1ccc2c(c1)O[C@H](CN(C)Cc1ccc(F)cc1)[C@@H](C)CN([C@H](C)CO)S2(=O)=O | i | i | i | nt | nt | nt | nt
O=C(Nc1ccccc1F)N1CCCCN2[C@H](CO)[C@H](c3ccc(C#Cc4ccccc4)cc3)[C@@H]2C1 | nt | i | i | nt | nt | nt | nt
CCc1csc(N2[C@H](C#N)[C@@H](c3ccc(-c4cccc(F)c4)cc3)[C@H]2CO)n1 | nt | 100 | i | 108 | i | i | 31
SMILES | IDH1 R132H inh | T cruzi growth-1 | GASC1 inh | T cruzi growth-2 | T cruzi growth-3 | 3T3 cytotox | NIH3T3 tox 2
O=C(C[C@@H]1C[C@H]2c3cc(NS(=O)(=O)c4ccc(F)cc4)ccc3O[C@H]2[C@H](CO)O1)NCc1ccc(Oc2ccccc2)cc1 | i | i | i | nt | nt | nt | nt
O=C(Nc1ccccc1F)N1C[C@@H]2[C@H](c3ccccc31)[C@H](CO)N2C(=O)C1CC1 | nt | i | i | nt | nt | nt | nt
C[C@H](CO)N1C[C@H](C)[C@H](CN(C)S(C)(=O)=O)Oc2ncc(C#CC3CCCCC3)cc2C1=O | i | i | i | nt | nt | nt | nt
C[C@@H]1CN([C@H](C)CO)C(=O)c2cc(NC(=O)Nc3cccc4ccccc34)ccc2O[C@@H](C)CCCCO[C@@H]1CN(C)S(=O)(=O)c1ccc(Cl)cc1 | nt | i | i | nt | nt | nt | nt
Cc1ccc(S(=O)(=O)N(C)C[C@H]2Oc3cc(-c4cccc(F)c4)ccc3S(=O)(=O)N([C@@H](C)CO)C[C@@H]2C)cc1 | 87 | 124 | 45 | 97 | i | i | 38
COc1cccc(-c2ccc3c(c2)[C@@H]2[C@@H](CCN2S(=O)(=O)c2ccccc2C)[C@@H](CO)N3)c1 | nt | i | i | nt | nt | nt | nt
C[C@@H]1CN([C@@H](C)CO)C(=O)c2cc(NC(=O)Nc3ccc4c(c3)OCO4)ccc2O[C@@H]1CN(C)S(=O)(=O)c1cn(C)cn1 | i | i | i | nt | nt | nt | nt
C[C@H]1CN([C@@H](C)CO)C(=O)c2cccc(NS(=O)(=O)c3cn(C)cn3)c2O[C@H]1CN(C)Cc1ccc(C(=O)O)cc1 | nt | i | i | nt | nt | nt | nt
C[C@@H]1CN([C@H](C)CO)C(=O)c2cccc(NS(=O)(=O)c3cn(C)cn3)c2O[C@H]1CN(C)CC1CCCCC1 | nt | 102 | i | i | i | i | i
COc1ccc2c3c(n(C)c2c1)[C@H](CO)N(CC1CC1)CC31CCN(Cc2nccs2)CC1 | nt | nt | i | nt | nt | nt | nt
C[C@@H]1CN([C@@H](C)CO)C(=O)c2cc(NC(=O)Cc3cn(C)c4ccccc34)ccc2O[C@@H]1CN(C)S(=O)(=O)c1ccccc1 | i | i | nt | nt | nt | nt | nt
C[C@@H]1CN([C@H](C)CO)C(=O)CCCn2cc(nn2)CO[C@H]1CN(C)C(=O)Nc1ccc2c(c1)OCCO2 | i | i | i | nt | nt | nt | nt
C[C@@H]1CN([C@@H](C)CO)C(=O)c2cc(NC(=O)Cc3ccccc3)ccc2O[C@@H](C)CCCCO[C@H]1CN(C)S(=O)(=O)c1ccc(Cl)cc1 | i | i | i | nt | nt | nt | nt
Cc1ccccc1-c1ccc([C@H]2[C@H]3CN(C(=O)Nc4ccc(F)cc4)CCCCN3[C@H]2CO)cc1 | nt | 101 | i | 111 | i | i | 76
CCCNC(=O)[C@H]1[C@H](CO)[C@H]2Cn3c(ccc(-c4ccncc4)c3=O)[C@H]2N1C(=O)c1ccccc1F | nt | i | i | nt | nt | nt | nt
C[C@H]1CCCCO[C@@H](CN(C)C(=O)Nc2ccc(C(F)(F)F)cc2)[C@@H](C)CN([C@@H](C)CO)C(=O)c2cc(NC(=O)NC3CCCCC3)ccc2O1 | i | 123.4 | i | 101.1 | 113.0 | i | i
N#C[C@H]1[C@@H](c2ccc(C#CC3CCCC3)cc2)[C@@H](CO)N1S(=O)(=O)Cc1ccccc1 | i | i | i | nt | nt | nt | nt
